Published values pooled from the literature.
Target: Phosphorylase b kinase gamma catalytic chain, liver/testis isoform (PHKG2, Homo sapiens, UniProt P15735)
Residues used in one study (P15735 1-406): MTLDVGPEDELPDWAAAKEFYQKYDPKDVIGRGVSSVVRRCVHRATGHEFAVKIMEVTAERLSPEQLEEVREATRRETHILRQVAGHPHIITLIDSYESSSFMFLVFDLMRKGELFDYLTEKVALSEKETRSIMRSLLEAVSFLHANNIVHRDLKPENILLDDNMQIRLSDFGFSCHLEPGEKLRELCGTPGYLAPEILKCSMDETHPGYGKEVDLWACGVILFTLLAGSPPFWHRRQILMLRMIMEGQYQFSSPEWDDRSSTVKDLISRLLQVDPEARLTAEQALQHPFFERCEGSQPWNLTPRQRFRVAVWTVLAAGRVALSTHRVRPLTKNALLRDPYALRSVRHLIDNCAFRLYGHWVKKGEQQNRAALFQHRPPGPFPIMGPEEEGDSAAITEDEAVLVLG

Compound | read-out | action | technique | cell line | tested at | measurement | result
COc1cc2c(Nc3ccc(Br)cc3F)ncnc2cc1OCC1CCN(C)CC1 | cell-free assay | – | – | – | 0.5 µM | remaining signal | 99.1%
CC(C)c1ccc(NC(=O)c2cccs2)c(-c2nc3ccccc3[nH]c2=O)c1 | enzyme activity | inhibitor | – | – | 1 µM | activity vs control | 96%
CCCCNc1ncc2c(-c3ccc(F)cc3)nn(C[C@H]3CC[C@H](N)CC3)c2n1 | target engagement in cells | inhibitor | chemoproteomics | – | 20 mM | inhibition | -3.3%
Cc1ccc(C(=O)NCc2ccsc2)cc1C#Cc1cn(C(C)C)c2ncnc(N)c12 | enzyme activity | inhibitor | – | – | 1 µM | activity vs control | 110%
CCN(CC)CCNC(=O)c1c(C)[nH]c(/C=C2\C(=O)Nc3ccc(F)cc32)c1C | enzyme activity | inhibitor | – | – | 10 µM | inhibition | 101%
O=C1Nc2ccc(Cl)cc2C1=Cc1cc(Cl)c(O)c(Cl)c1 | cell-free assay | – | – | – | 0.5 µM | remaining signal | 98.4%
CCC(=O)N[C@H]1CC[C@@H](C(=O)N(C)c2ccc(-c3nc4ccccc4o3)cc2)C1 | cell-free assay | – | competition with immobilised ligand | – | 1 µM | remaining binding | 100%
Cc1ccc(C(=O)Nc2ccc(CN3CCN(C)CC3)c(C(F)(F)F)c2)cc1C#Cc1cnc2cccnn12 | enzyme activity | inhibitor | – | – | 23.5 nM | remaining activity | 100%
Cc1cnc(NC2CCOCC2)nc1-n1cnc(C(=O)NC(CN)c2cc(F)cc(Cl)c2)c1 (stereo not drawn) | enzyme activity | inhibitor | radiometric | – | 1 µM | remaining activity | 97%
CC(=O)N1CCC(c2ccc(C(=O)NC(=N)N)cc2C(F)(F)F)CC1 | cell-free assay | – | competition with immobilised ligand | – | 1 µM | remaining binding | 100%
Cc1ccc(NC(=O)c2ccc(C)c(C(F)(F)F)c2)cc1C#Cc1nn(C2CCC(O)CC2)c2ncnc(N)c12 (stereo not drawn) | cell-free assay | – | – | – | 10 µM | remaining signal | 113%
CNCc1ccccc1-c1csc([C@H](C)Nc2nc(C)nc3cc(OC)c(OC)cc23)c1 | cell-free assay | – | competition with immobilised ligand | – | 1 µM | remaining binding | 100%
CC/C(=N\NC(=O)NCc1cccc(O)c1)c1ccc(O)c(C)c1O | enzyme activity | inhibitor | – | – | 0.1 µM | inhibition | -2.9%
O=C(Nc1cccnn1)N1CC(C/C=C/c2cncc(Oc3ccc(C(F)(F)F)cn3)n2)C1 | cell-free assay | – | competition with immobilised ligand | – | 1 µM | remaining binding | 100%
CNc1cc(Oc2cc(C(=O)Nc3cc(N4CCN(C)CC4)cc(C(F)(F)F)c3)ccc2C)ncn1 | target engagement in cells | inhibitor | chemoproteomics | Huh-7 | 1 µM | inhibition | -18.1%
CO[C@@H](C)c1c(Nc2ccc([C@H](N(C)C(=O)C3CCS(=O)(=O)CC3)C(F)(F)F)cc2)cnc2cc(Cl)nn12 | cell-free assay | – | competition with immobilised ligand | – | 1 µM | remaining binding | 96%
O=C1NC(=O)c2cc(Nc3ccc(F)cc3)c(Nc3ccc(F)cc3)cc21 | cell-free assay | – | – | – | 0.5 µM | remaining signal | 97.1%
O=C(Nc1cnn(-c2csc(C(=O)NC3COC3)c2)c1)Nc1c(F)cccc1Cl | enzyme activity | inhibitor | – | – | 5 µM | remaining activity | 131%
